Assays:
band 3 [1] = biological target: T1, band 3 (Homo sapiens, UniProt P02730); assay: 36Cl exchange flux inhibition in red blood cells, Dixon plots; type: cell-based
T1 sequence (P02730 1-911): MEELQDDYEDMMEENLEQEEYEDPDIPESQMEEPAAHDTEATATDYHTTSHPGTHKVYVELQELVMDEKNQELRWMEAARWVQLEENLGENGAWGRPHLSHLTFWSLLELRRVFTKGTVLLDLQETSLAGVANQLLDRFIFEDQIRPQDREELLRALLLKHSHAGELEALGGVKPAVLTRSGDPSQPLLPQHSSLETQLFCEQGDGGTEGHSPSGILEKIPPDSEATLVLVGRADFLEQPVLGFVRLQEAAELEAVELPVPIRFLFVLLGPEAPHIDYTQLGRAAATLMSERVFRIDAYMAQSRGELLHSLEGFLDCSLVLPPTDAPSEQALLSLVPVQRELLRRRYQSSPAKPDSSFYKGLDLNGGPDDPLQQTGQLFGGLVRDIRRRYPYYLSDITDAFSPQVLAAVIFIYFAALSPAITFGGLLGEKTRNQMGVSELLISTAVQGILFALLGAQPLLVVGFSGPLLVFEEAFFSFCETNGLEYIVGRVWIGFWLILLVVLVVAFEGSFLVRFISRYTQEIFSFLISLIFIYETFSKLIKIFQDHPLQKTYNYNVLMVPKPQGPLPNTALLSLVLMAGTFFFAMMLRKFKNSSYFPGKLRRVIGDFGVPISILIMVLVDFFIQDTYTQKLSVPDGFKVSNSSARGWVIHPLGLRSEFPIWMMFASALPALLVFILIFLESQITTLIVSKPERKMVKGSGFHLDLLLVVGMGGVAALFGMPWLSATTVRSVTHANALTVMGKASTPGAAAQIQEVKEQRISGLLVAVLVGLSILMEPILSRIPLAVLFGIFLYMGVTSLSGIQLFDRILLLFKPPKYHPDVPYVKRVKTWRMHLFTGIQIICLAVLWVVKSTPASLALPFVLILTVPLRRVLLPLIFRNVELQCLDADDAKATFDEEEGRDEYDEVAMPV

band 3 [2] = biological target: T1, band 3; assay: 125I iodide influx into red blood cells; type: cell-based
Summary of the method: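 Heparinised human blood was washed three times in 150 KH (150 mM KCl, 24 mM sucrose, 20 mM Hepes, pH 7.2 at 0°C), with white cells aspirated, then held at 50% hematocrit. DIDS-treated cells received a 2 mM DIDS stock. Media mixed sucrose, KCl and KI with 5 mM buffer. Above pHo 11, cells were nystatin-loaded to 300 mM Cl-, and CAPS-buffered media were used.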

SMILES: O=S(=O)(O)CCCNC1CCCCC1 [CAPS, 3-[cyclohexylamino]-l-propanesulfonic acid]
- effect of buffer on anion transport or on KoI (band 3 [1]; pHo ~12, compared with data obtained without buffer): does not show any inhibitory effects

SMILES: O=S(=O)(O)c1cc(N=C=S)ccc1C=Cc1ccc(N=C=S)cc1S(=O)(=O)O [DIDS, 4,4'-diisothiocyano-stilbene-2,2'-disulfonate]
- I- influx in DIDS-treated cells as % of value in control cells (band 3 [2]; all pH except 11.5): less than 10%
- DIDS-insensitive I- flux as % of control flux (band 3 [2]; pH 11.5, very scattered values): up to 25%

SMILES: O=C(O)CC(O)(CC(=O)O)C(=O)O [citrate]
- type of inhibition of Cl- flux (Lineweaver-Burk plot) (band 3 [1]; 24 mM citrate, pHo 6.8, sucrose replacing Cl-): mixed inhibition
- y intercept of Dixon slope vs 1/[Clo] (citrate) (band 3 [1]; pHo 6.8): 0.00017 kg Hb·s·mmol-1·mM-1
- y intercept of Dixon slope vs 1/[Clo] (citrate) (band 3 [1]; pHo 8.0): 0.0001 kg Hb·s·mmol-1·mM-1

From publication PMC2219267 (The Journal of General Physiology, 1996)
